Assay outcomes from PubChem.
procasp7 counter: procaspase-7 activators, primary screen, counter-screen for procaspase-3 activator project, biochemical, absorbance, HTS, human | Caspase-7 (Homo sapiens), P55210 | recombinant procaspase-7, Ac-DEVD-pNA absorbance 405 nm; D23A/D198A/D206A triple mutant, cannot self-cleave; scale: DMSO 0, 5 µM enzyme 100 | activation, % at 8.5 µM | 330,000 tested, 0.093% active;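 active = percent activation above the screen-wide mean plus 3 SD, cut at about 25% in these data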
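Material: Procaspase-7 triple mutant (PC-7 D3A) | Quantity: 2 µM procaspase-7 mutant as dispensed | Reagent: DEVD-pNA substrate | Times: 1 h preincubation, 2 h reaction | Technique: 405 nm absorbance of p-nitroaniline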
IDE cell inh: human IDE inhibitors in live cells, primary screen, fluorescence polarization, HEK cells, FAbetaB substrate; Insulin-degrading enzyme (Homo sapiens), P14735; 320,000 tested, 0.41% active; AID 434962, 2010; FAbetaB cleavage; inhibition, % at 5.59 µM;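 active = percent inhibition above the average of all tested compounds plus 3 SD, set per screening campaign, cut at about 16% in these data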;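 note: IDE supplied by intact live HEK cells; FP after avidin binding of uncleaved biotin substrate so inhibition keeps polarization high; 0% = DMSO wells and 100% = 60 µM reference IDE inhibitor Ii1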
IDE act: human IDE activators in live cells, primary screen, fluorescence polarization, HEK cells, FAbeta-B substrate; Insulin-degrading enzyme (Homo sapiens), P14735; FAbeta-B cleavage; 0% vehicle, 100% cell-free pure enzyme wells; activation, % at 5.96 µM; 340,000 tested, 0.073% active;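 active = activation above the mean of all tested compounds plus 3 SD, set per screening campaign, cut at about 17% in these data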
PHOSPHO1 inh: PubChem AID 1565; inhibition, % at 13.3 µM; recombinant PHOSPHO1, absorbance phosphatase assay; Phosphoethanolamine/phosphocholine phosphatase (Homo sapiens), Q8TCT1; 290,000 tested, 1.1% active; in the data active = inhibition above about 60%
UBC13 inh: UBC13 polyubiquitin chain formation inhibitors, primary screen, biochemical, TR-FRET, uHTS | Ubiquitin-conjugating enzyme E2 N (Homo sapiens), P61088 | inhibition, % at 20 µM | 330,000 tested, 0.47% active | AID 485273, 2010; in the data active = inhibition above about 45%, passing the limit was not always enough; inconclusive = no clear call, values can overlap the other calls
proCasp3 act: activators of human procaspase-3 D3A mutant, primary screen, biochemical, absorbance, PC-3 D3A mutant, single concentration | activation, % at 8.5 µM | 330,000 tested, 0.11% active | AID 463141, 2010 | recombinant procaspase-3 D3A, Ac-DEVD-pNA absorbance 405 nm;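 active = activation above the mean of all tested compounds plus 3 SD, cut at about 21% in these data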;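 note: 0% = DMSO alone and 100% = DMSO wells spiked with extra 5 µM PC-3 D3A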
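Assay system – Procaspase-3 D3A mutant · Benchmarks – DMSO low control, extra-enzyme high control · Technique – 405 nm absorbance of p-nitroaniline, reads at 0 and 120 min · Doses – 8.5 µM nominal · Measure – % activation between DMSO and enzyme-spiked controls · Also added – Ac-DEVD-pNA chromogenic peptide substrate · Schedule – 1 h compound preincubation, 2 h substrate hydrolysis at 25 °C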
Casp3 counter: CASP3 inhibitor validation, counterassay for project on UBE2N polyubiquitination blockers, biochemical, one dose; shares compounds with UBC13 inh; Recombinant caspase-3, Caspase-Glo 3/7 luminescence, 60 min; inhibition, % at 20 µM; 1,400 tested, 4% active;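 active = mean inhibition across replicates above about 26%, limit read from the data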;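 note: plate controls were DMSO with caspase-3 for no effect and DMSO wells lacking enzyme for full effect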
UBC13 conf: UBC13 polyubiquitination inhibitors, single-point retest, confirmation, biochemical, TR-FRET, single concentration. inhibition, % at 10 µM. shares compounds with UBC13 inh. 1,400 tested, 68% active. AID 488859, 2010; in the data active = inhibition above about 45%; inconclusive = no clear call, values can overlap the other calls
An asterisk follows results filed as active; ? = inconclusive; / = not tested or not shown. An excerpt weighted towards active compounds, which were near 1.9% of everything screened.

SMILES | procasp7 counter | IDE cell inh | IDE act | PHOSPHO1 inh | UBC13 inh | proCasp3 act | Casp3 counter | UBC13 conf
C#CCOCCOCCOCCNc1nc(N2CCOCC2)nc(N2CCN(C(=O)[C@H](CCCCN)n3cc(CN)nn3)CC2)n1 | -2 | 2 | 1 | / | 96* | 2 | -2 | 89*
O=C(NNS(=O)(=O)c1ccccc1)c1cc2cc3ccccc3nc2s1 | 7 | -2 | -1 | 16 | -21 | -1 | / | /
COc1ccc(-c2sc3cc4c(cc3c2C#CC2(N)CCCCC2)OCO4)cc1 | 2 | -1 | 8 | / | 85* | -3 | 2 | 89*
C#CCOCCOCCOCCNc1nc(N2CCN(C(=O)[C@H]([C@@H](C)CC)n3cc([C@@H](N)Cc4ccc(O)cc4)nn3)CC2)nc(N2CCN(C(=O)[C@H]([C@@H](C)CC)n3cc([C@@H](N)Cc4ccc(O)cc4)nn3)CC2)n1 | 2 | 7 | -4 | 8 | 54* | -3 | -3 | 40
COc1ccc(C(=O)N2CCC(n3nccc3NC(=O)C3CC3)CC2)c(OC)c1OC | 3 | -1 | 7 | 20 | -6 | 1 | / | /
C=CCNC(=S)Nc1sc2c(c1C(=O)OCC)CCN(C(=O)OCC)C2 | -8 | 1 | 3 | 2 | 50* | -13 | 3 | ?
CN(C)CCCNc1cc(C(C)(C)C)nc2c(-c3ccc(Cl)cc3)cnn12 | 1 | 3 | 9 | 12 | 89* | 9 | -1 | 95*
CC(C)NC(=S)N=Nc1c(O)[nH]c2ccc(C(C)C)cc12 | 2 | 6 | 0 | -2 | 65* | -5 | 0 | 74*
CC(=O)Nc1ccc(S(=O)(=O)NNC(=O)C(=O)NNc2ccccn2)cc1 | -6 | 6 | 0 | 21 | 58* | 18 | 3 | 95*
CC(C)(C)OC(=O)C[C@H]1C/C=C\C[C@H](CC(=O)NCCO)C(=O)NCCOC1=O | 2 | 0 | 0 | / | 5 | 1 | / | /
N#Cc1ccccc1S(=O)(=O)N1CCN(C(=O)CCNS(=O)(=O)c2ccc(Cl)cc2)CC1 | / | / | 4 | / | / | / | / | /
Cc1ccc(C(=O)NCCNC(=O)COc2ccc(C)c(C)c2)cn1 | -5 | 1 | 6 | 11 | 8 | -7 | / | /
CCC1(c2ccc(Cl)cc2)NC(=O)N(CC(=O)NC2CCCC(C)C2C)C1=O (stereo unspecified) | / | / | -1 | / | 2 | / | / | /
CCN(CC)CCOC(=O)c1ccc(N/C=C(/C#N)c2nc(-c3cc4ccccc4oc3=O)cs2)cc1 | / | / | 0 | 28 | 114* | / | 1 | 132*
CC/C(=N\N=C(/CC)c1ccccc1N)c1ccccc1N | 2 | 3 | 3 | / | -5 | -1 | / | /
CCCCNC(=O)c1ccc(Cn2c(=S)[nH]c3c([nH]c4ccc(OC)cc43)c2=O)cc1 | 0 | -2 | 5 | -8 | -24 | 5 | / | /
C=CCc1cc(C=Nc2ccc(N3CCOCC3)cc2)cc(OCC)c1O | / | / | 3 | / | / | / | / | /
CCN(CCCNC(=O)c1cc2c(-c3cccc(OC)c3)nn(C)c2s1)Cc1ccccc1 | 2 | -2 | 4 | 2 | 49* | 1 | -5 | 47*
